Assay results reported in BindingDB's records for doi:10.1021/acs.jmedchem.6b01066 (University of Copenhagen, 2016).

Target: T1, Excitatory amino acid transporter 3 (Homo sapiens, UniProt P43005)
T1 sequence (P43005 whole entry): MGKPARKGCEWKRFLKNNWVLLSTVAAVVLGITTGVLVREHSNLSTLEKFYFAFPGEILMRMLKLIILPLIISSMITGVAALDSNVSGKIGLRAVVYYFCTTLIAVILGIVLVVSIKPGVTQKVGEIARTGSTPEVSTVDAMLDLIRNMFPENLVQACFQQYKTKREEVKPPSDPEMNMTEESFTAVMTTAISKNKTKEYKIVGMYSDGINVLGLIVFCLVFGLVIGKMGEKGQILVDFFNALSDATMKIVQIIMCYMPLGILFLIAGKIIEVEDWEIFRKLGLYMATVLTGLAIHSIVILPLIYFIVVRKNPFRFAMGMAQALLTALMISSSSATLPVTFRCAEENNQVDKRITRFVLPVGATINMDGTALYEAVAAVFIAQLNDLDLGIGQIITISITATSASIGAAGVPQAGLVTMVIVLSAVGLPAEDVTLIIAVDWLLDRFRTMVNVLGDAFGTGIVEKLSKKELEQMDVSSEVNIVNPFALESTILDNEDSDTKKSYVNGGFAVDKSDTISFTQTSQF
Assay: Inhibition of [3H]-D-Asp uptake at human EAAT3 expressed in HEK293 cells measured after 3 mins by TopCount method
Procedure, shortened: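 Stably transfected EAAT1-, EAAT2- or EAAT3-HEK293 lines grown in high-glucose GlutaMAX DMEM with 5% dialyzed FBS, penicillin/streptomycin and […]. Cells were seeded and reached confluence in 16−24 h, then washed in uptake buffer (HBSS, 20 mM HEPES, 1 mM CaCl₂, 1 mM MgCl₂, pH 7.4). Uptake ran 3 min at room temperature with 100 nM [³H]-D-aspartate plus test compound at varied concentrations. Two ice-cold washes, then scintillation counting. IC₅₀ from concentration−inhibition curves, n = 3−5.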

## N[C@H](C(=O)O)C(NC(=O)Oc1ccccc1)C(=O)O (stereo partly specified)
  IC50: 316 µM
